# From ChEMBL document CHEMBL2062460, “Disubstituted thiourea derivatives and their activity on CNS: synthesis and biological evaluation” (Eur J Med Chem, 2012)
# Active and inactive are the calls of the source. No cut-off for these calls is given here.
# Tested on: Staphylococcus aureus
# Test: Antibacterial activity against methicillin-susceptible Staphylococcus aureus clinical isolate 369/09 after 18 hrs by twofold serial agar dilution technique
# Format: functional
# Settings: clinical isolate 369/09, 18 h
# Procedure, shortened: (§1)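 Clinical isolates came from patients in Warsaw Medical University Hospitals and were classed as methicillin-susceptible or -resistant. MIC was determined by twofold serial agar dilution on Mueller–Hinton II agar (CLSI), 3.125–400 µg/mL in agar, with compounds in methanol or DMSO. Inoculum was 10^4 CFU/mL and plates were read after 18 h at 35 °C.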
row,Structure (SMILES),MIC [µg/mL]
1,S=C(Nc1ccc(Br)cc1)Nc1nc[nH]n1,50

# Tested on: Escherichia coli
# Test: Antibacterial activity against Escherichia coli ATCC 25922 at 400 ug/disc after 18 hrs by disc diffusion method
# Format: functional, organism-based
# Settings: not given
# Procedure, shortened: (§2)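 Disc diffusion per CLSI on Mueller–Hinton II agar; 9 mm paper discs loaded from methanol or DMSO solutions to 400 µg per disc, dried; growth inhibition zone diameter read after 18 h at 35 °C.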
row,Structure (SMILES),diameter of the inhibition zone (DIZ)
1,S=C(Nc1ccc(Br)cc1)Nc1nc[nH]n1,inactive

# Tested on: Staphylococcus epidermidis
# Test: Antibacterial activity against methicillin-resistant Staphylococcus epidermidis clinical isolate 315/08 after 18 hrs by twofold serial agar dilution technique
# Format: functional
# Settings: clinical isolate 315/08, 18 h
# Procedure, shortened: as §1
row,Structure (SMILES),MIC [µg/mL]
1,S=C(Nc1ccc(Br)cc1)Nc1nc[nH]n1,50

# Tested on: Staphylococcus epidermidis
# Test: Antibacterial activity against methicillin-resistant Staphylococcus epidermidis clinical isolate 311/08 after 18 hrs by twofold serial agar dilution technique
# Format: functional
# Settings: clinical isolate 311/08, 18 h
# Procedure, shortened: as §1
row,Structure (SMILES),MIC [µg/mL]
1,S=C(Nc1ccc(Br)cc1)Nc1nc[nH]n1,50

# Tested on: Staphylococcus aureus
# Test: Antibacterial activity against methicillin-resistant Staphylococcus aureus clinical isolate 277/08 after 18 hrs by twofold serial agar dilution technique
# Format: functional
# Settings: clinical isolate 277/08, 18 h
# Procedure, shortened: as §1
row,Structure (SMILES),MIC [µg/mL]
1,S=C(Nc1ccc(Br)cc1)Nc1nc[nH]n1,50

# Tested on: Micrococcus luteus
# Test: Antibacterial activity against Micrococcus luteus ATCC 9341 after 18 hrs by twofold serial agar dilution technique
# Format: functional
# Settings: ATCC 9341, 18 h
row,Structure (SMILES),MIC [µg/mL]
1,S=C(Nc1ccc(Br)cc1)Nc1nc[nH]n1,25

# Tested on: Staphylococcus aureus
# Test: Antibacterial activity against methicillin-susceptible Staphylococcus aureus clinical isolate 338/08 after 18 hrs by twofold serial agar dilution technique
# Format: functional
# Settings: clinical isolate 338/08, 18 h
# Procedure, shortened: as §1
row,Structure (SMILES),MIC [µg/mL]
1,S=C(Nc1ccc(Br)cc1)Nc1nc[nH]n1,50

# Tested on: Staphylococcus epidermidis
# Test: Antibacterial activity against methicillin-resistant Staphylococcus epidermidis clinical isolate 318/08 after 18 hrs by twofold serial agar dilution technique
# Format: functional
# Settings: clinical isolate 318/08, 18 h
# Procedure, shortened: as §1
row,Structure (SMILES),MIC [µg/mL]
1,S=C(Nc1ccc(Br)cc1)Nc1nc[nH]n1,25

# Tested on: Staphylococcus aureus
# Test: Antibacterial activity against methicillin-resistant Staphylococcus aureus clinical isolate 309/08 after 18 hrs by twofold serial agar dilution technique
# Format: functional
# Settings: clinical isolate 309/08, 18 h
# Procedure, shortened: as §1
row,Structure (SMILES),MIC [µg/mL]
1,S=C(Nc1ccc(Br)cc1)Nc1nc[nH]n1,50

# Tested on: Staphylococcus aureus
# Test: Antibacterial activity against methicillin-resistant Staphylococcus aureus clinical isolate 325/09 after 18 hrs by twofold serial agar dilution technique
# Format: functional
# Settings: clinical isolate 325/09, 18 h
# Procedure, shortened: as §1
row,Structure (SMILES),MIC [µg/mL]
1,S=C(Nc1ccc(Br)cc1)Nc1nc[nH]n1,50

# Tested on: Staphylococcus aureus
# Test: Antibacterial activity against methicillin-resistant Staphylococcus aureus clinical isolate 376/09 after 18 hrs by twofold serial agar dilution technique
# Format: functional
# Settings: clinical isolate 376/09, 18 h
# Procedure, shortened: as §1
row,Structure (SMILES),MIC [µg/mL]
1,S=C(Nc1ccc(Br)cc1)Nc1nc[nH]n1,50

# Tested on: Staphylococcus epidermidis
# Test: Antibacterial activity against methicillin-resistant Staphylococcus epidermidis clinical isolate 316/08 after 18 hrs by twofold serial agar dilution technique
# Format: functional
# Settings: clinical isolate 316/08, 18 h
# Procedure, shortened: as §1
row,Structure (SMILES),MIC [µg/mL]
1,S=C(Nc1ccc(Br)cc1)Nc1nc[nH]n1,50

# Tested on: Proteus vulgaris
# Test: Antibacterial activity against Proteus vulgaris NCTC 4635 at 400 ug/disc after 18 hrs by disc diffusion method
# Format: functional, organism-based
# Settings: not given
# Procedure, shortened: as §2
row,Structure (SMILES),diameter of the inhibition zone (DIZ)
1,S=C(Nc1ccc(Br)cc1)Nc1nc[nH]n1,inactive

# Tested on: Staphylococcus aureus
# Test: Antibacterial activity against Staphylococcus aureus ATCC 25923 at 400 ug/disc after 18 hrs by disc diffusion method
# Format: functional
# Settings: ATCC 25923, 18 h, read-out: DIZ
# Procedure, shortened: as §2
row,Structure (SMILES),zone of inhibition at 400 µg/disc [mm]
1,S=C(Nc1ccc(Br)cc1)Nc1nc[nH]n1,22

# Tested on: Staphylococcus aureus
# Test: Antibacterial activity against Staphylococcus aureus NCTC 4163 after 18 hrs by twofold serial agar dilution technique
# Format: functional
# Settings: NCTC 4163, 18 h
# Procedure, shortened: (§3)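 Twofold serial agar dilution on Mueller–Hinton II agar, following CLSI guidelines. Compounds were dissolved in methanol or DMSO and tested at final agar concentrations of 3.125–400 µg/mL. Final inoculum was 10^4 CFU/mL.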
row,Structure (SMILES),MIC [µg/mL]
1,S=C(Nc1ccc(Br)cc1)Nc1nc[nH]n1,50

# Tested on: Candida parapsilosis
# Test: Antifungal activity against Candida parapsilosis ATCC 22019 at 400 ug/disc after 18 hrs by disc diffusion method
# Format: functional, organism-based
# Settings: not given
# Procedure, shortened: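 Yeasts tested by disc diffusion (CLSI) on RPMI agar with 2% glucose; 9 mm paper discs bearing 400 µg compound from methanol or DMSO solution; inhibition zone diameter read after 18 h at 35 °C.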
row,Structure (SMILES),diameter of the inhibition zone (DIZ)
1,S=C(Nc1ccc(Br)cc1)Nc1nc[nH]n1,inactive

# Tested on: Staphylococcus aureus
# Test: Antibacterial activity against methicillin-susceptible Staphylococcus aureus clinical isolate 261/08 after 18 hrs by twofold serial agar dilution technique
# Format: functional
# Settings: clinical isolate 261/08, 18 h
# Procedure, shortened: as §1
row,Structure (SMILES),MIC [µg/mL]
1,S=C(Nc1ccc(Br)cc1)Nc1nc[nH]n1,25

# Tested on: Bordetella bronchiseptica
# Test: Antibacterial activity against Bordetella bronchiseptica ATCC 4617 at 400 ug/disc after 18 hrs by disc diffusion method
# Format: functional, organism-based
# Settings: not given
# Procedure, shortened: as §2
row,Structure (SMILES),diameter of the inhibition zone (DIZ)
1,S=C(Nc1ccc(Br)cc1)Nc1nc[nH]n1,inactive

# Tested on: Bacillus cereus
# Test: Antibacterial activity against Bacillus cereus ATCC 11778 at 400 ug/disc after 18 hrs by disc diffusion method
# Format: functional
# Settings: ATCC 11778, 18 h, read-out: DIZ
# Procedure, shortened: as §2
row,Structure (SMILES),zone of inhibition at 400 µg/disc [mm]
1,S=C(Nc1ccc(Br)cc1)Nc1nc[nH]n1,18

# Tested on: Escherichia coli
# Test: Antibacterial activity against Escherichia coli ATCC 10538 at 400 ug/disc after 18 hrs by disc diffusion method
# Format: functional, organism-based
# Settings: not given
# Procedure, shortened: as §2
row,Structure (SMILES),diameter of the inhibition zone (DIZ)
1,S=C(Nc1ccc(Br)cc1)Nc1nc[nH]n1,inactive

# Tested on: Staphylococcus epidermidis
# Test: Antibacterial activity against methicillin-resistant Staphylococcus epidermidis clinical isolate 342/09 after 18 hrs by twofold serial agar dilution technique
# Format: functional
# Settings: clinical isolate 342/09, 18 h
# Procedure, shortened: as §1
row,Structure (SMILES),MIC [µg/mL]
1,S=C(Nc1ccc(Br)cc1)Nc1nc[nH]n1,25

# Tested on: Enterococcus hirae
# Test: Antibacterial activity against Enterococcus hirae ATCC 10541 at 400 ug/disc after 18 hrs by disc diffusion method
# Format: functional
# Settings: ATCC 10541, 18 h, read-out: DIZ
# Procedure, shortened: as §2
row,Structure (SMILES),zone of inhibition at 400 µg/disc [mm]
1,S=C(Nc1ccc(Br)cc1)Nc1nc[nH]n1,25

# Tested on: Staphylococcus aureus
# Test: Antibacterial activity against methicillin-susceptible Staphylococcus aureus clinical isolate 367/09 after 18 hrs by twofold serial agar dilution technique
# Format: functional
# Settings: clinical isolate 367/09, 18 h
# Procedure, shortened: as §1
row,Structure (SMILES),MIC [µg/mL]
1,S=C(Nc1ccc(Br)cc1)Nc1nc[nH]n1,50

# Tested on: Bacillus subtilis
# Test: Antibacterial activity against Bacillus subtilis ATCC 6633 at 400 ug/disc after 18 hrs by disc diffusion method
# Format: functional
# Settings: ATCC 6633, 18 h, read-out: DIZ
# Procedure, shortened: as §2
row,Structure (SMILES),zone of inhibition at 400 µg/disc [mm]
1,S=C(Nc1ccc(Br)cc1)Nc1nc[nH]n1,30

# Tested on: Staphylococcus aureus
# Test: Antibacterial activity against methicillin-resistant Staphylococcus aureus clinical isolate 307/08 after 18 hrs by twofold serial agar dilution technique
# Format: functional
# Settings: clinical isolate 307/08, 18 h
# Procedure, shortened: as §1
row,Structure (SMILES),MIC [µg/mL]
1,S=C(Nc1ccc(Br)cc1)Nc1nc[nH]n1,50

# Tested on: Staphylococcus aureus
# Test: Antibacterial activity against methicillin-susceptible Staphylococcus aureus clinical isolate 339/09 after 18 hrs by twofold serial agar dilution technique
# Format: functional
# Settings: clinical isolate 339/09, 18 h
# Procedure, shortened: as §1
row,Structure (SMILES),MIC [µg/mL]
1,S=C(Nc1ccc(Br)cc1)Nc1nc[nH]n1,50

# Tested on: Pseudomonas aeruginosa
# Test: Antibacterial activity against Pseudomonas aeruginosa NCTC 6749 at 400 ug/disc after 18 hrs by disc diffusion method
# Format: functional, organism-based
# Settings: not given
# Procedure, shortened: as §2
row,Structure (SMILES),diameter of the inhibition zone (DIZ)
1,S=C(Nc1ccc(Br)cc1)Nc1nc[nH]n1,inactive

# Tested on: Staphylococcus aureus
# Test: Antibacterial activity against methicillin-resistant Staphylococcus aureus clinical isolate 356/09 after 18 hrs by twofold serial agar dilution technique
# Format: functional
# Settings: clinical isolate 356/09, 18 h
# Procedure, shortened: as §1
row,Structure (SMILES),MIC [µg/mL]
1,S=C(Nc1ccc(Br)cc1)Nc1nc[nH]n1,50

# Tested on: Staphylococcus epidermidis
# Test: Antibacterial activity against methicillin-resistant Staphylococcus epidermidis clinical isolate 341/09 after 18 hrs by twofold serial agar dilution technique
# Format: functional
# Settings: clinical isolate 341/09, 18 h
# Procedure, shortened: as §1
row,Structure (SMILES),MIC [µg/mL]
1,S=C(Nc1ccc(Br)cc1)Nc1nc[nH]n1,50

# Tested on: Bacillus cereus
# Test: Antibacterial activity against Bacillus cereus ATCC 11778 after 18 hrs by twofold serial agar dilution technique
# Format: functional
# Settings: ATCC 11778, 18 h
row,Structure (SMILES),MIC [µg/mL]
1,S=C(Nc1ccc(Br)cc1)Nc1nc[nH]n1,12.5

# Tested on: Staphylococcus epidermidis
# Test: Antibacterial activity against methicillin-resistant Staphylococcus epidermidis clinical isolate 377/09 after 18 hrs by twofold serial agar dilution technique
# Format: functional
# Settings: clinical isolate 377/09, 18 h
# Procedure, shortened: as §1
row,Structure (SMILES),MIC [µg/mL]
1,S=C(Nc1ccc(Br)cc1)Nc1nc[nH]n1,25

# Tested on: Staphylococcus aureus
# Test: Antibacterial activity against Staphylococcus aureus ATCC 6538 at 400 ug/disc after 18 hrs by disc diffusion method
# Format: functional
# Settings: ATCC 6538, 18 h, read-out: DIZ
# Procedure, shortened: as §2
row,Structure (SMILES),zone of inhibition at 400 µg/disc [mm]
1,S=C(Nc1ccc(Br)cc1)Nc1nc[nH]n1,16

# Tested on: Micrococcus luteus
# Test: Antibacterial activity against Micrococcus luteus ATCC 10240 at 400 ug/disc after 18 hrs by disc diffusion method
# Format: functional
# Settings: ATCC 10240, 18 h, read-out: DIZ
# Procedure, shortened: as §2
row,Structure (SMILES),zone of inhibition at 400 µg/disc [mm]
1,S=C(Nc1ccc(Br)cc1)Nc1nc[nH]n1,29

# Tested on: not listed separately
# Test: Cytotoxicity against human MT4 cells after 96 hrs by MTT assay
# Format: cell-based
# Settings: not given
row,Structure (SMILES),CC50 at 96 h [µM]
1,S=C(Nc1ccc(Br)cc1)Nc1nc[nH]n1,> 100

# Tested on: Staphylococcus aureus
# Test: Antibacterial activity against methicillin-resistant Staphylococcus aureus clinical isolate 275/08 after 18 hrs by twofold serial agar dilution technique
# Format: functional
# Settings: clinical isolate 275/08, 18 h
# Procedure, shortened: as §1
row,Structure (SMILES),MIC [µg/mL]
1,S=C(Nc1ccc(Br)cc1)Nc1nc[nH]n1,100

# Tested on: Staphylococcus aureus
# Test: Antibacterial activity against Staphylococcus aureus ATCC 29213 after 18 hrs by twofold serial agar dilution technique
# Format: functional
# Settings: ATCC 29213, 18 h
# Procedure, shortened: as §3
row,Structure (SMILES),MIC [µg/mL]
1,S=C(Nc1ccc(Br)cc1)Nc1nc[nH]n1,25

# Tested on: Staphylococcus aureus
# Test: Antibacterial activity against methicillin-resistant Staphylococcus aureus clinical isolate 306/08 after 18 hrs by twofold serial agar dilution technique
# Format: functional
# Settings: clinical isolate 306/08, 18 h
# Procedure, shortened: as §1
row,Structure (SMILES),MIC [µg/mL]
1,S=C(Nc1ccc(Br)cc1)Nc1nc[nH]n1,50
